The subject of assay [1] is Aspergillus ochraceus. In words: Antifungal activity against Aspergillus ochraceus ATCC 12066 after 72 hrs by serial dilution technique. In kind it is functional. Conditions: ATCC 12066, 72 h. In short, it runs like this: (§1)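 Modified microdilution in 96-well plates. Fungi were kept on malt agar at 4 °C. Spores were washed off in sterile 0.85% saline with 0.1% Tween 80. Compounds were dissolved at 1 mg/ml in 5% DMSO with 0.1% Tween 80 and added to malt broth with inoculum. Plates were shaken at 160 rpm for 72 h at 28 °C. Duplicate, repeated three times.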

Assay [2] deals with Candida albicans. The assay can be described thus: Antifungal activity against Candida albicans isolated from human incubated for 72 hrs followed by serial sub-cultivation for 72 hrs by serial dilution technique. The class given is functional. In short, it runs like this:
(§2)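 MFC: material from 72 h malt broth microdilution wells was serially sub-cultured into fresh broth plates and incubated a further 72 h at 28 °C. Fungicidal concentration is taken from growth after sub-culture. Duplicate, repeated three times.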

Assay [3] deals with Aspergillus ochraceus. The assay can be described thus: Antifungal activity against Aspergillus ochraceus ATCC 12066 incubated for 72 hrs followed by serial sub-cultivation for 72 hrs by serial dilution technique. The class given is functional. Conditions: ATCC 12066, 72 h. In short, it runs like this: as §2
Assay [4] has as its system Aspergillus flavus. The assay can be described thus: Antifungal activity against Aspergillus flavus ATCC 9643 incubated for 72 hrs followed by serial sub-cultivation for 72 hrs by serial dilution technique. The following applies: ATCC 9643, 72 h. The class given is functional. The procedure, abridged:
as §2

For assay [5], the system named is Talaromyces funiculosus. In words: Antifungal activity against Penicillium funiculosum ATCC 36839 after 72 hrs by serial dilution technique. In kind it is functional. Conditions: ATCC 36839, 72 h. The procedure, abridged:
as §1

For assay [6], the system named is Candida albicans. In words: Antifungal activity against Candida albicans isolated from human after 72 hrs by serial dilution technique. In kind it is functional. The procedure, abridged: as §1
Assay [7] concerns Aspergillus niger. In words: Antifungal activity against Aspergillus niger ATCC 6275 after 72 hrs by serial dilution technique. The class given is functional. Conditions: ATCC 6275, 72 h. The procedure, abridged: as §1
In assay [8] the test system is Aspergillus ochraceus. In words: Antifungal activity against Aspergillus ochraceus after 72 hrs by serial dilution technique.
The next assay has as its system Aspergillus fumigatus. The assay can be described thus: Antifungal activity against Aspergillus fumigatus isolated from human incubated for 72 hrs followed by serial sub-cultivation for 72 hrs by serial dilution technique. The class given is functional. The procedure, abridged: as §2
Assay [9] relates to Penicillium ochrochloron. The assay can be described thus: Antifungal activity against Penicillium ochrochloron ATCC 9112 incubated for 72 hrs followed by serial sub-cultivation for 72 hrs by serial dilution technique. The following applies: ATCC 9112, 72 h. In kind it is functional. In short, it runs like this:
as §2

Assay [10] concerns Penicillium ochrochloron. The assay can be described thus: Antifungal activity against Penicillium ochrochloron ATCC 9112 after 72 hrs by serial dilution technique. In kind it is functional. The following applies: ATCC 9112, 72 h. The procedure, abridged: as §1
Assay [11] has as its system Trichoderma viride. In words: Antifungal activity against Trichoderma viride IAM 5061 after 72 hrs by serial dilution technique. In kind it is functional. Conditions: IAM 5061, 72 h. The procedure, abridged:
as §1

The test system of assay [12] is Aspergillus flavus. The assay can be described thus: Antifungal activity against Aspergillus flavus ATCC 9643 after 72 hrs by serial dilution technique. The following applies: ATCC 9643, 72 h. The class given is functional. In short, it runs like this: as §1
Assay [13] concerns Aspergillus niger. The assay can be described thus: Antifungal activity against Aspergillus niger ATCC 6275 incubated for 72 hrs followed by serial sub-cultivation for 72 hrs by serial dilution technique. The class given is functional. Conditions: ATCC 6275, 72 h. The procedure, abridged:
as §2

In assay [14] the test system is Trichoderma viride. In words: Antifungal activity against Trichoderma viride IAM 5061 incubated for 72 hrs followed by serial sub-cultivation for 72 hrs by serial dilution technique. In kind it is functional. Conditions: IAM 5061, 72 h. The procedure, abridged: as §2
In assay [15] the test system is Talaromyces funiculosus. In words: Antifungal activity against Penicillium funiculosum ATCC 36839 incubated for 72 hrs followed by serial sub-cultivation for 72 hrs by serial dilution technique. In kind it is functional. The following applies: ATCC 36839, 72 h. The procedure, abridged: as §2
For assay [16], the system named is Enterococcus faecalis. In words: Antibacterial activity against Enterococcus faecalis isolated from human incubated for 24 hrs followed by serial sub-cultivation for 24 hrs by microdilution. In kind it is functional. The procedure, abridged:
(§3)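 MBC: after the 24 h LB broth microdilution (1.0 × 10⁴ CFU per well, 160 rpm), wells were serially sub-cultured into fresh broth plates and incubated a further 24 h. MBC is the lowest concentration with no visible growth, taken as 99.5% killing of the original inoculum. Duplicate, repeated three times.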

Assay [17] deals with Staphylococcus aureus. The assay can be described thus: Antibacterial activity against Staphylococcus aureus ATCC 6538 after 24 hrs by microdilution method. The class given is functional. The following applies: ATCC 6538, 24 h. The procedure, abridged: (§4)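 Broth microdilution in 96-well plates. Bacterial suspensions were adjusted in sterile saline to 1.0 × 10⁵ CFU/ml, prepared daily and kept at 4 °C. Compound was added to LB broth with 1.0 × 10⁴ CFU per well and shaken at 160 rpm for 24 h at […] (so in the source). MIC is the lowest concentration with no visible growth under a binocular microscope. OD655 was also read. Duplicate, repeated three times.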

The subject of assay [18] is Listeria monocytogenes. In words: Antibacterial activity against Listeria monocytogenes NCTC 7973 after 24 hrs by microdilution method. The class given is functional. Conditions: NCTC 7973, 24 h. In short, it runs like this: as §4
The subject of assay [19] is Bacillus cereus. The assay can be described thus: Antibacterial activity against clinical isolate of Bacillus cereus after 24 hrs by microdilution method. In kind it is functional. The procedure, abridged: as §4
The subject of assay [20] is Staphylococcus aureus. In words: Antibacterial activity against Staphylococcus aureus ATCC 6538 incubated for 24 hrs followed by serial sub-cultivation for 24 hrs by microdilution method. In kind it is functional. The following applies: ATCC 6538, 24 h. The procedure, abridged:
as §3

In assay [21] the test system is Micrococcus flavus. In words: Antibacterial activity against Micrococcus flavus ATCC 10240 after 24 hrs by microdilution method. The class given is functional. The following applies: ATCC 10240, 24 h. In short, it runs like this: as §4
For assay [22], the system named is Pseudomonas aeruginosa. In words: Antibacterial activity against Pseudomonas aeruginosa ATCC 27853 after 24 hrs by microdilution method. Conditions: ATCC 27853, 24 h. In kind it is functional. In short, it runs like this: as §4
The subject of assay [23] is Salmonella typhimurium. The assay can be described thus: Antibacterial activity against Salmonella Typhimurium ATCC 13311 incubated for 24 hrs followed by serial sub-cultivation for 24 hrs by microdilution. The class given is functional, Salmonella enterica subsp. enterica serovar Typhimurium. The following applies: Salmonella enterica, ATCC 13311, 24 h. The procedure, abridged: as §3

The test system of assay [24] is Listeria monocytogenes. In words: Antibacterial activity against Listeria monocytogenes NCTC 7973 incubated for 24 hrs followed by serial sub-cultivation for 24 hrs by microdilution. In kind it is functional. Conditions: NCTC 7973, 24 h. In short, it runs like this: as §3
Assay [25] has as its system Escherichia coli. In words: Antibacterial activity against Escherichia coli ATCC 35210 after 24 hrs by microdilution method. The class given is functional. Conditions: ATCC 35210, 24 h. In short, it runs like this: as §4
Assay [26] deals with Salmonella typhimurium. The assay can be described thus: Antibacterial activity against Salmonella Typhimurium ATCC 13311 after 24 hrs by microdilution method. In kind it is functional, Salmonella enterica subsp. enterica serovar Typhimurium. The following applies: Salmonella enterica, ATCC 13311, 24 h. In short, it runs like this:
as §4

Assay [27] relates to Pseudomonas aeruginosa. In words: Antibacterial activity against Pseudomonas aeruginosa ATCC 27853 incubated for 24 hrs followed by serial sub-cultivation for 24 hrs by microdilution. The following applies: ATCC 27853, 24 h. The class given is functional. In short, it runs like this:
as §3

Assay [28] concerns Micrococcus flavus. The assay can be described thus: Antibacterial activity against Micrococcus flavus ATCC 10240 incubated for 24 hrs followed by serial sub-cultivation for 24 hrs by microdilution. In kind it is functional. The following applies: ATCC 10240, 24 h. The procedure, abridged:
as §3

In assay [29] the test system is Escherichia coli. In words: Antibacterial activity against Escherichia coli ATCC 35210 incubated for 24 hrs followed by serial sub-cultivation for 24 hrs by microdilution. The class given is functional. Conditions: ATCC 35210, 24 h. The procedure, abridged:
as §3

The subject of assay [30] is Bacillus cereus. The assay can be described thus: Antibacterial activity against clinical isolate of Bacillus cereus incubated for 24 hrs followed by serial sub-cultivation for 24 hrs by microdilution. The class given is functional. The procedure, abridged: as §3
For assay [31], the system named is Enterococcus faecalis. In words: Antibacterial activity against Enterococcus faecalis isolated from human after 24 hrs by microdilution method. The class given is functional. The procedure, abridged:
as §4

Converted amounts (≈) assume the structure as drawn.

Turning to `c1ccc(-c2ccc(C(c3ccccc3)n3ccnc3)cc2)cc1` (stereo not drawn) [BIFONAZOLE], the MIC with Aspergillus ochraceus [1] is 480 µM (≈ 149 µg/mL); with Talaromyces funiculosus [5], 640 µM (≈ 199 µg/mL); against Candida albicans [6], 320 µM (≈ 99.3 µg/mL); against Aspergillus niger [7], 480 µM (≈ 149 µg/mL); with Aspergillus ochraceus [8], 480 µM (≈ 149 µg/mL); against Penicillium ochrochloron [10], 480 µM (≈ 149 µg/mL). Further, the values for the MIC against Trichoderma viride [11] and with Aspergillus flavus [12] were 640 µM (≈ 199 µg/mL) and 480 µM (≈ 149 µg/mL), respectively. Further, the minimal fungicidal concentration (MFC) against Candida albicans [2] worked out at 480 µM (≈ 149 µg/mL); in the assay with Aspergillus ochraceus [3], 800 µM (≈ 248 µg/mL); in the assay on Aspergillus flavus [4], 640 µM (≈ 199 µg/mL); in the assay with Aspergillus fumigatus, 640 µM (≈ 199 µg/mL); in the assay on Penicillium ochrochloron [9] it was 640 µM (≈ 199 µg/mL); with Aspergillus niger [13], 640 µM (≈ 199 µg/mL). Besides, the minimal fungicidal concentration (MFC) amounted to 0.8 mM (≈ 248 µg/mL) against Trichoderma viride [14] and 800 µM (≈ 248 µg/mL) with Talaromyces funiculosus [15].
As for `CC(=O)N1CCN(c2ccc(OCC3COC(Cn4ccnc4)(c4ccc(Cl)cc4Cl)O3)cc2)CC1` (stereo not drawn) [KETOCONAZOLE], the minimal inhibitory concentration (MIC) in the assay on Aspergillus ochraceus [1] was determined as 380 µM (≈ 202 µg/mL); in the assay on Talaromyces funiculosus [5], 380 µM (≈ 202 µg/mL); in the assay on Candida albicans [6], 380 µM (≈ 202 µg/mL); against Aspergillus niger [7] it was 380 µM (≈ 202 µg/mL); with Aspergillus ochraceus [8] it was 380 µM (≈ 202 µg/mL); in the assay on Penicillium ochrochloron [10], 3800 µM (≈ 2020 µg/mL). For the same molecule, the values for the MIC with Trichoderma viride [11] and in the assay with Aspergillus flavus [12] were 4750 µM (≈ 2520 µg/mL) and 2850 µM (≈ 1510 µg/mL), respectively. Moreover, the MFC with Candida albicans [2] was 950 µM (≈ 505 µg/mL); in the assay with Aspergillus ochraceus [3], 950 µM (≈ 505 µg/mL); with Aspergillus flavus [4], 3800 µM (≈ 2020 µg/mL); against Aspergillus fumigatus it was 950 µM (≈ 505 µg/mL); in the assay on Penicillium ochrochloron [9] it was 3800 µM (≈ 2020 µg/mL); against Aspergillus niger [13] it was 950 µM (≈ 505 µg/mL). For the same molecule, the MFC stood at 5.7 mM (≈ 3030 µg/mL) with Trichoderma viride [14] and 950 µM (≈ 505 µg/mL) against Talaromyces funiculosus [15].
As to `CN[C@@H]1[C@H](O[C@H]2[C@H](O[C@H]3[C@H](O)[C@@H](O)[C@H](N=C(N)N)[C@@H](O)[C@@H]3N=C(N)N)O[C@@H](C)[C@]2(O)C=O)O[C@@H](CO)[C@H](O)[C@H]1O` [STREPTOMYCIN], the MBC came out at 86 µM (≈ 50 µg/mL) against Enterococcus faecalis [16]; 344 µM (≈ 200 µg/mL) against Staphylococcus aureus [20]; 344 µM (≈ 200 µg/mL) in the assay on Salmonella typhimurium [23]; 516 µM (≈ 300 µg/mL) against Listeria monocytogenes [24]; 344 µM (≈ 200 µg/mL) in the assay on Pseudomonas aeruginosa [27]; 172 µM (≈ 100 µg/mL) against Micrococcus flavus [28]. Also, the results for the MBC against Escherichia coli [29] and against Bacillus cereus [30] were 344 µM (≈ 200 µg/mL) and 86 µM (≈ 50 µg/mL), respectively. In addition, the MIC against Staphylococcus aureus [17] amounted to 172 µM (≈ 100 µg/mL); with Listeria monocytogenes [18], 258 µM (≈ 150 µg/mL); in the assay on Bacillus cereus [19], 43 µM (≈ 25 µg/mL); in the assay with Micrococcus flavus [21], 86 µM (≈ 50 µg/mL); against Pseudomonas aeruginosa [22], 172 µM (≈ 100 µg/mL); in the assay on Escherichia coli [25], 172 µM (≈ 100 µg/mL). Also, the MIC was found to be 172 µM (≈ 100 µg/mL) with Salmonella typhimurium [26] and 43 µM (≈ 25 µg/mL) in the assay on Enterococcus faecalis [31].
